For experiment [1], the species on record is Homo sapiens. Kind of experiment: Compound was tested for the inhibition of LTB4 production in human whole blood (HWB). The format is functional. The following applies: Homo sapiens, Blood. The method in brief: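 LTB4 generation measured in human whole blood. IC50 values are the mean of at least two independent titrations, though some values come from a single titration. Where more than two IC50 values were determined, the 95% confidence limits were within 90% of the mean.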

Experiment [2] is filed under the species Homo sapiens. The experiment is described as follows: Test inhibition of LTB4 production in human peripheral blood polymorphonuclear leukocytes (HPMN). Format: functional. The method in brief: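 LTB4 generation measured in human peripheral blood polymorphonuclear leukocytes. IC50 values are the mean of at least two independent determinations, though some values come from a single titration.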

In experiment [3] the target is T1, Polyunsaturated fatty acid 5-lipoxygenase (Homo sapiens, UniProt P09917).
T1 sequence (P09917 whole entry): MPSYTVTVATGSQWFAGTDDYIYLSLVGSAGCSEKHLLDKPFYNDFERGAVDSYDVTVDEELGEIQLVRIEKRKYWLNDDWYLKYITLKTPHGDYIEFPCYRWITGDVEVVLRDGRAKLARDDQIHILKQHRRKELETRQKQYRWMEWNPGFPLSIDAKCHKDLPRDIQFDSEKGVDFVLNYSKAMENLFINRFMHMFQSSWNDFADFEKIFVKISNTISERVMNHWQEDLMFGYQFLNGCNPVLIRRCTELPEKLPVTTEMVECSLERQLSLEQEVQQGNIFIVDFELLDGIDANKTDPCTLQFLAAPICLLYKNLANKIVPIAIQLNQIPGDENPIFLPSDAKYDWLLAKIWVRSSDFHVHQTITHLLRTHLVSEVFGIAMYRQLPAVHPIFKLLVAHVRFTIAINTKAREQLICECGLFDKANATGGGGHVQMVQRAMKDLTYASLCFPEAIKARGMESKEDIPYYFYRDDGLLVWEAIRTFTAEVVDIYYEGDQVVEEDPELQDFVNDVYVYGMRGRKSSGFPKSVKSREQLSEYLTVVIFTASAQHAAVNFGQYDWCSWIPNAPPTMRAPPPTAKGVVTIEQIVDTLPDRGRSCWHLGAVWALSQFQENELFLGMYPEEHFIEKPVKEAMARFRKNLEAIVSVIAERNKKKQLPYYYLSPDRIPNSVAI
Kind of experiment: Potency to inhibit oxidation of arachidonic acid by recombinant human 5-lipoxygenase.

Bounds are passed on as bounds.

For the molecule `O=C(c1cc(-c2ccoc2)c2ccc(OCc3cccc(C4(O)CCOCC4)c3)cc2c1)c1nccs1`, the IC50 (commonly the concentration needed to halve the response being measured) came out at 130 nM in experiment [1], 2 nM in experiment [2] (Homo sapiens) and 50 nM in experiment [3].

Consider `O=C1OCc2c1cc1cc(OCc3cccc(C4(O)CC5C=CC(C4)O5)c3)ccc1c2-c1ccccc1` (configuration not stated), for which the IC50 in experiment [1] was greater than 3000 nM; in experiment [2] (Homo sapiens), 27 nM; in experiment [3] it was 400 nM.

For the molecule `CC1(C)COC(c2cc(-c3ccoc3)c3ccc(OCc4cccc(C5(O)CCOCC5)c4)cc3c2)=N1`, the IC50 in experiment [1] amounted to 2900 nM; in experiment [2] (Homo sapiens), 17 nM; in experiment [3] it was 190 nM.

Take `O=C1OCc2c1cc1cc(OCc3cccc(C4(O)CC5CCC(C4)O5)c3)ccc1c2-c1ccccc1` (configuration not stated): the results for the IC50 in experiment [1], in experiment [2] (Homo sapiens) and in experiment [3] were 1000 nM, 8 nM and 320 nM, respectively.

Consider `OC1(c2cccc(COc3ccc4c(-c5ccccc5)cc(-c5nn[nH]n5)cc4c3)c2)CCOCC1`, for which the IC50 in experiment [1] was greater than 3000 nM; in experiment [2] (Homo sapiens), greater than 700 nM; in experiment [3], greater than 6000 nM.

With `OC1(c2cccc(COc3ccc4c(-c5ccoc5)cc(C5=NCCS5)cc4c3)c2)CCOCC1`, the IC50 in experiment [1] was 75 nM; in experiment [2] (Homo sapiens), 2 nM; in experiment [3], 50 nM.

In the case of `OC1(c2cccc(COc3ccc4c(-c5ccoc5)cc(-c5nc6ccccc6s5)cc4c3)c2)CCOCC1`, the results for the IC50 in experiment [2] (Homo sapiens) and in experiment [3] were greater than 62 nM and greater than 6000 nM, respectively.

As to `OCc1cc(-c2ccccc2)c2ccc(OCc3cccc(C4(O)CCOCC4)c3)cc2c1`, the IC50 in experiment [2] (Homo sapiens) was 9 nM; in experiment [3], 260 nM.

In the case of `CCc1cc(-c2ccccc2)c2ccc(OCc3cccc(C4(O)CCOCC4)c3)cc2c1`, the IC50 in experiment [1] was greater than 1000 nM; in experiment [2] (Homo sapiens) it was 10 nM; in experiment [3], 760 nM.

In the case of `CC1CC(O)(c2cccc(COc3ccc4c(-c5ccccc5)c5c(cc4c3)C(=O)OC5)c2)CC(C)O1` (configuration not stated), the IC50 stood at 900 nM in experiment [1], 3 nM in experiment [2] (Homo sapiens) and 180 nM in experiment [3].

For `Cn1nnnc1-c1cc(-c2ccccc2)c2ccc(OCc3cccc(C4(O)CCOCC4)c3)cc2c1`, the values for the IC50 in experiment [1], in experiment [2] (Homo sapiens) and in experiment [3] were greater than 10000 nM, greater than 67 nM and 3000 nM, respectively.

For the molecule `CC(=O)c1cc(-c2ccccc2)c2ccc(OCc3cccc(C4(O)CCOCC4)c3)cc2c1`, the IC50 in experiment [1] was determined as 90 nM; in experiment [2] (Homo sapiens), 2 nM; in experiment [3] it was 130 nM.

With `O=C1OCc2c1cc1cc(OCc3cccc(C4(O)CCOCC4)c3)ccc1c2-c1ccoc1`, the IC50 amounted to 100 nM in experiment [1], 2 nM in experiment [2] (Homo sapiens) and 26 nM in experiment [3].

`OC1(c2cccc(COc3ccc4c(-c5ccoc5)cc(C5=NCCO5)cc4c3)c2)CCOCC1`: the IC50 in experiment [1] is 50 nM; in experiment [2] (Homo sapiens), 3 nM; in experiment [3] it was 70 nM.

`COC(=O)c1cc(Cc2ccccc2)c2ccc(OCc3cccc(C4(O)CCOCC4)c3)cc2c1`: the IC50 in experiment [2] (Homo sapiens) is greater than 70 nM; in experiment [3], greater than 6000 nM.

`Cn1nnc(-c2cc(-c3ccccc3)c3ccc(OCc4cccc(C5(O)CCOCC5)c4)cc3c2)n1`: the IC50 in experiment [1] was found to be 310 nM; in experiment [2] (Homo sapiens), 4 nM; in experiment [3], 120 nM.

`O=C1OCc2c1cc1cc(OCc3cccc(C4(O)CC5COC(C4)O5)c3)ccc1c2-c1ccccc1` (configuration not stated): the IC50 in experiment [1] was found to be 540 nM; in experiment [2] (Homo sapiens), 6 nM; in experiment [3], 240 nM.

In the case of `O=C1OC(O)c2c1cc1cc(OCc3cccc(C4(O)CCOCC4)c3)ccc1c2-c1ccccc1` (configuration not stated), the IC50 was greater than 3000 nM in experiment [1], greater than 700 nM in experiment [2] (Homo sapiens) and greater than 6000 nM in experiment [3].

Turning to `O=C(O)c1cc(-c2ccccc2)c2ccc(OCc3cccc(C4(O)CCOCC4)c3)cc2c1`, in experiment [2] (Homo sapiens), the IC50 was 190 nM.

Regarding `O=C1OCc2c1cc1cc(OCc3cccc(C4(O)CCOCC4)c3)ccc1c2-c1ccccc1`, the values for the IC50 in experiment [1] and in experiment [2] (Homo sapiens) were 140 nM and 2 nM, respectively.

Regarding `O=C1OCc2c1cc1cc(OCc3cccc(C4(O)CCOCC4)c3)ccc1c2-c1ccccc1F`, the values for the IC50 in experiment [1], in experiment [2] (Homo sapiens) and in experiment [3] were 1800 nM, 18 nM and 360 nM, respectively.

Take `OC1(c2cccc(COc3ccc4c(-c5ccccc5)cc(Cn5ccnc5)cc4c3)c2)CCOCC1`: the values for the IC50 in experiment [2] (Homo sapiens) and in experiment [3] were 40 nM and 640 nM, respectively.

As for `CC(O)c1cc(-c2ccccc2)c2ccc(OCc3cccc(C4(O)CCOCC4)c3)cc2c1` (configuration not stated), the IC50 was 675 nM in experiment [1], 28 nM in experiment [2] (Homo sapiens) and 520 nM in experiment [3].

Consider `N#Cc1cc(-c2ccccc2)c2ccc(OCc3cccc(C4(O)CCOCC4)c3)cc2c1`, for which the IC50 in experiment [1] worked out at 100 nM; in experiment [2] (Homo sapiens) it was 3 nM; in experiment [3] it was 120 nM.

With `COC(C)c1cc(-c2ccccc2)c2ccc(OCc3cccc(C4(O)CCOCC4)c3)cc2c1` (configuration not stated), the IC50 is greater than 1000 nM in experiment [1], 41 nM in experiment [2] (Homo sapiens) and 1200 nM in experiment [3].

On to `COC1CC(O)(c2cccc(COc3ccc4c(-c5ccccc5)c5c(cc4c3)C(=O)OC5)c2)CCO1` (configuration not stated), for which the IC50 in experiment [1] came to 120 nM; in experiment [2] (Homo sapiens), 2 nM; in experiment [3], 23 nM.

With `Cn1nnc(-c2cc(-c3ccoc3)c3ccc(OCc4cccc(C5(O)CCOCC5)c4)cc3c2)n1`, the IC50 in experiment [1] came to 80 nM; in experiment [2] (Homo sapiens) it was 2 nM; in experiment [3], 80 nM.

Regarding `O=C(c1ccccc1)c1cc(-c2ccoc2)c2ccc(OCc3cccc(C4(O)CCOCC4)c3)cc2c1`, the values for the IC50 in experiment [1], in experiment [2] (Homo sapiens) and in experiment [3] were 200 nM, 1 nM and 70 nM, respectively.

`COc1ccc(-c2c3c(cc4cc(OCc5cccc(C6(O)CCOCC6)c5)ccc24)C(=O)OC3)cc1`: the values for the IC50 in experiment [2] (Homo sapiens) and in experiment [3] were 89 nM and 6000 nM, respectively.

Regarding `CC1(C)OC(=O)c2cc3cc(OCc4cccc(C5(O)CCOCC5)c4)ccc3c(-c3ccccc3)c21`, the IC50 in experiment [1] is greater than 3000 nM; in experiment [2] (Homo sapiens) it was 80 nM; in experiment [3], greater than 6000 nM.

For the molecule `CC(C)(O)c1cc(-c2ccccc2)c2ccc(OCc3cccc(C4(O)CCOCC4)c3)cc2c1`, in experiment [2] (Homo sapiens), the IC50 came to 59 nM.

Take `OC1(c2cccc(COc3ccc4c(-c5ccoc5)cc(Cc5nccs5)cc4c3)c2)CCOCC1`: the values for the IC50 in experiment [1], in experiment [2] (Homo sapiens) and in experiment [3] were 660 nM, 1 nM and 140 nM, respectively.

Take `O=C1OCc2c1cc1cc(OCc3cccc(C4(O)CCOCC4)c3)ccc1c2-c1ccsc1`: the IC50 in experiment [1] is 50 nM; in experiment [2] (Homo sapiens), 2 nM; in experiment [3], 27 nM.

For `O=C1OCc2c1cc1cc(OCc3cccc(C4(O)CCOCC4)c3)ccc1c2-c1ccccc1Cl`, the IC50 in experiment [1] amounted to 1100 nM; in experiment [2] (Homo sapiens) it was 11 nM; in experiment [3] it was 380 nM.

As to `O=C(c1cccnc1)c1cc(-c2ccoc2)c2ccc(OCc3cccc(C4(O)CCOCC4)c3)cc2c1`, the IC50 in experiment [1] is 370 nM; in experiment [2] (Homo sapiens) it was 7 nM; in experiment [3] it was 120 nM.

Consider `O=C1OCc2c1cc1cc(OCc3cccc(C4(O)CCOCC4)c3)ccc1c2-c1ccco1`, for which the IC50 was determined as 450 nM in experiment [1], 5 nM in experiment [2] (Homo sapiens) and 280 nM in experiment [3].

As to `O=C1OCc2c1cc1cc(OCc3cccc(C4(O)CCOCC4)c3)ccc1c2-c1cccnc1`, the IC50 in experiment [1] turned out to be 1200 nM; in experiment [2] (Homo sapiens), 25 nM; in experiment [3], 720 nM.

As to `CCCCc1cc(C(=O)OC)cc2cc(OCc3cccc(C4(O)CCOCC4)c3)ccc12`, the IC50 is 15 nM in experiment [2] (Homo sapiens) and 2200 nM in experiment [3].

For the molecule `COC(=O)c1cc(-c2ccccc2)c2ccc(OCc3cccc(C4(O)CCOCC4)c3)cc2c1`, the figures for the IC50 in experiment [1], in experiment [2] (Homo sapiens) and in experiment [3] were 100 nM, 3 nM and 70 nM, respectively.

Regarding `O=C1OCc2c1cc1cc(OCc3cccc(C4(O)CCOCC4)c3)ccc1c2-c1ccc(F)cc1`, the IC50 is 410 nM in experiment [1], 3 nM in experiment [2] (Homo sapiens) and 140 nM in experiment [3].

On to `O=C1OCc2c1cc1cc(OCc3cccc(C4(O)CCOC(O)C4)c3)ccc1c2-c1ccccc1` (configuration not stated), for which the IC50 in experiment [1] came to 1600 nM; in experiment [2] (Homo sapiens), 15 nM; in experiment [3], 810 nM.

For the molecule `COc1cccc(-c2c3c(cc4cc(OCc5cccc(C6(O)CCOCC6)c5)ccc24)C(=O)OC3)c1`, the IC50 in experiment [1] was 260 nM; in experiment [2] (Homo sapiens), 4 nM; in experiment [3], 80 nM.

For `COCc1cc(-c2ccccc2)c2ccc(OCc3cccc(C4(O)CCOCC4)c3)cc2c1`, the IC50 was 200 nM in experiment [1], 4 nM in experiment [2] (Homo sapiens) and 160 nM in experiment [3].

`N#Cc1cc(-c2ccoc2)c2ccc(OCc3cccc(C4(O)CC5COC(C4)O5)c3)cc2c1` (configuration not stated): the IC50 in experiment [1] was found to be 150 nM; in experiment [2] (Homo sapiens), 3 nM; in experiment [3] it was 190 nM.

On to `N#Cc1cc(-c2ccoc2)c2ccc(OCc3cccc(C4(O)CCOCC4)c3)cc2c1`, for which the IC50 in experiment [1] came out at 10 nM; in experiment [2] (Homo sapiens), 2 nM; in experiment [3], 30 nM.

In the case of `O=C1OCc2c1cc1cc(OCc3cccc(C4(O)CC5COC(C4)O5)c3)ccc1c2-c1ccoc1` (stereo in doubt; 3u), the IC50 came out at 7 nM in experiment [2] and 140 nM in experiment [3].

In experiment [1], `CC(c1cc2ccccc2s1)N(O)C(N)=O` (configuration not stated) [ZILEUTON] gave an IC50 of 2000 nM.

These data come from ChEMBL document CHEMBL1129067, “Dioxabicyclooctanyl naphthalenenitriles as nonredox 5-lipoxygenase inhibitors: structure-activity relationship study directed toward the improvement of metabolic stability” (J Med Chem, 1996).
